In brackets after ≈: the same amount, converted by molar mass.
How the values were obtained:
Staphylococcus aureus [1] = assay: Antibacterial activity against methicillin-resistant Staphylococcus aureus COL after 20 hrs by broth microdilution assay; assay type: functional
Streptococcus pyogenes = assay: Antibacterial activity against Streptococcus pyogenes H293 after 20 hrs by broth microdilution assay; assay type: functional; conditions: H293, 20 h
Staphylococcus aureus [2] = assay: Antibacterial activity against vancomycin-resistant Staphylococcus aureus HIP14300 after 20 hrs by broth microdilution assay; assay type: functional; conditions: HIP14300, 20 h
Staphylococcus aureus [3] = assay: Antibacterial activity against vancomycin-intermediate resistant Staphylococcus aureus AR-217 after 20 hrs by broth microdilution assay; assay type: functional; conditions: AR-217, 20 h
Streptococcus pneumoniae = assay: Antibacterial activity against Streptococcus pneumoniae TCH8431 after 20 hrs by broth microdilution assay; assay type: functional; conditions: TCH8431, 20 h
[4] = test system: Staphylococcus epidermidis; assay: Antibacterial activity against vancomycin-intermediate resistant Staphylococcus epidermidis NRS6 after 20 hrs by broth microdilution assay; assay type: functional; conditions: NRS6, 20 h
Streptococcus agalactiae = assay: Antibacterial activity against Streptococcus agalactiae SGBS005 after 20 hrs by broth microdilution assay; assay type: functional; conditions: SGBS005, 20 h
Enterococcus faecium = assay: Antibacterial activity against vancomycin-resistant Enterococcus faecium ATCC 700221 after 20 hrs by broth microdilution assay; assay type: functional; conditions: ATCC 700221, 20 h
How it was run: (§1)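 Brain heart infusion broth at 37°C; E. faecium under 5% CO2. Cells at 0.5 McFarland are diluted 1:100 and exposed to serial dilutions (DMSO stocks 1 mM or 1 mg/mL; controls in water).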

Escherichia coli = assay: Antibacterial activity against Escherichia coli DC10B after 20 hrs by broth microdilution assay; assay type: functional
How it was run: (§2)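 Medium is tryptic soy broth, 37°C. Overnight culture is adjusted to 0.5 McFarland, diluted 1:100 and exposed to serial dilutions (test agents from 1 mM or 1 mg/mL DMSO stocks; control antibiotics in water). Incubation lasts 20 h. MIC is the lowest concentration with no visible growth.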

Brucella neotomae = assay: Antibacterial activity against Brucella neotomae 5K33 after 20 hrs by broth microdilution assay; assay type: functional; conditions: 5K33, 20 h
Corynebacterium striatum = assay: Antibacterial activity against Corynebacterium striatum FS-1 after 20 hrs by broth microdilution assay; assay type: functional; conditions: FS-1, 20 h
Burkholderia cepacia = assay: Antibacterial activity against Burkholderia cepacia UCB 717 after 20 hrs by broth microdilution assay; assay type: functional; conditions: UCB 717, 20 h; how it was run: as §2
Proteus mirabilis = assay: Antibacterial activity against Proteus mirabilis HM-752 after 20 hrs by broth microdilution assay; assay type: functional; conditions: HM-752, 20 h; how it was run: as §2
Pseudomonas aeruginosa = assay: Antibacterial activity against Pseudomonas aeruginosa ATCC 15442 after 20 hrs by broth microdilution assay; assay type: functional; conditions: ATCC 15442, 20 h; how it was run: as §2
Bacillus anthracis [5] = assay: Antibacterial activity against Bacillus anthracis UM23-1 after 20 hrs by broth microdilution assay; assay type: functional; conditions: UM23-1, 20 h
Bacillus anthracis [6] = assay: Antibacterial activity against Bacillus anthracis Sterne 34F2 after 20 hrs by broth microdilution assay; assay type: functional; conditions: Sterne 34F2, 20 h
Francisella tularensis = assay: Antibacterial activity against Francisella tularensis Utah 112 after 20 hrs by broth microdilution assay; assay type: functional; conditions: Utah 112, 20 h
[7] = test system: Yersinia pseudotuberculosis; assay: Antibacterial activity against Yersinia pseudotuberculosis P61 after 20 hrs by broth microdilution assay; assay type: functional; conditions: P61, 20 h
How it was run: (§3)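 Yersinia cultured in tryptic soy broth at 28°C. A 0.5 McFarland suspension diluted 1:100 receives serial dilutions of agents from 1 mM or 1 mg/mL DMSO stocks; control antibiotics are in water.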

Citrobacter freundii = assay: Antibacterial activity against Citrobacter freundii 4_7_47CFAA after 20 hrs by broth microdilution assay; assay type: functional
How it was run: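 Brucella broth, 37°C, 5% CO2. Inoculum is 0.5 McFarland diluted 1:100, with serial drug dilutions from DMSO stocks (1 mM or 1 mg/mL) and control antibiotics in water.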

Burkholderia multivorans = assay: Antibacterial activity against Burkholderia multivorans CF2 after 20 hrs by broth microdilution assay; assay type: functional; conditions: CF2, 20 h; how it was run: as §2
Bacillus anthracis [8] = assay: Antibacterial activity against Bacillus anthracis Ames 35 after 20 hrs by broth microdilution assay; assay type: functional; conditions: Ames 35, 20 h
Vibrio cholerae = assay: Antibacterial activity against Vibrio cholerae TS D4 after 20 hrs by Todd Hewitt broth broth microdilution method; assay type: functional; conditions: TS D4, 20 h
Bacillus anthracis [9] = assay: Antibacterial activity against Bacillus anthracis Weybridge after 20 hrs by broth microdilution assay; assay type: functional
Yersinia pestis [10] = assay: Antibacterial activity against Yersinia pestis Kuma D7 after 20 hrs by broth microdilution assay; assay type: functional; conditions: Kuma D7, 20 h
Yersinia enterocolitica = assay: Antibacterial activity against Yersinia enterocolitica WA-314 after 20 hrs by broth microdilution assay; assay type: functional; conditions: WA-314, 20 h; how it was run: as §3
Klebsiella pneumoniae = assay: Antibacterial activity against Klebsiella pneumoniae 700603 after 20 hrs by broth microdilution assay; assay type: functional; conditions: Klebsiella pneumoniae, 700603, 20 h; how it was run: as §2
Micrococcus luteus = assay: Antibacterial activity against Micrococcus luteus SK58 after 20 hrs by broth microdilution assay; assay type: functional; conditions: SK58, 20 h
Bacillus cereus = assay: Antibacterial activity against Bacillus cereus Gibson 971 after 20 hrs by broth microdilution assay; assay type: functional; conditions: Gibson 971, 20 h
Shigella dysenteriae = assay: Antibacterial activity against Shigella dysenteriae Newcastle 1934 after 20 hrs by broth microdilution assay; assay type: functional; conditions: Newcastle 1934, 20 h; how it was run: as §2
Salmonella typhi = assay: Antibacterial activity against Salmonella typhi Ty2 after 20 hrs by Todd Hewitt broth broth microdilution method; assay type: functional, Salmonella enterica subsp. enterica serovar Typhi str. Ty2; conditions: Salmonella enterica
Rhodococcus erythropolis = assay: Antibacterial activity against Rhodococcus erythropolis SK121 after 20 hrs by broth microdilution assay; assay type: functional; conditions: SK121, 20 h
How it was run: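 R. erythropolis grown in brain heart infusion broth at 30°C. A 0.5 McFarland suspension diluted 1:100 is treated with serial dilutions from 1 mM or 1 mg/mL DMSO stocks; control antibiotics are in water.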

Acinetobacter baumannii = assay: Antibacterial activity against Acinetobacter baumannii AB5075 after 20 hrs by broth microdilution assay; assay type: functional; conditions: AB5075, 20 h
Listeria monocytogenes = assay: Antibacterial activity against Listeria monocytogenes Gibson after 20 hrs by broth microdilution assay; assay type: functional; how it was run: as §1
Yersinia pestis [11] = assay: Antibacterial activity against Yersinia pestis Kim D2 after 20 hrs by broth microdilution assay; assay type: functional; conditions: Kim D2, 20 h

In the case of `CCSSC(=S)N(CC)CC`, the MIC (Staphylococcus aureus [1]) is reported as 16 µM (≈ 3.35 µg/mL), the MIC (Streptococcus pyogenes) is reported as 32 µM (≈ 6.7 µg/mL) and the MIC (Staphylococcus aureus [2]) is reported as 16 µM (≈ 3.35 µg/mL). The MIC (Staphylococcus aureus [3]) was 8 µM (≈ 1.68 µg/mL), the MIC (Streptococcus pneumoniae) was > 32 µM and the MIC [4] was 32 µM (≈ 6.7 µg/mL). For the same compound, the MIC (Streptococcus agalactiae) was > 32 µM and the MIC (Enterococcus faecium) was > 32 µM.

Compound `CCN(CC)C(=S)SSC1CCCC1` has an MIC (Staphylococcus aureus [1]) of 32 µM (≈ 7.98 µg/mL), an MIC (Streptococcus pyogenes) of 32 µM (≈ 7.98 µg/mL) and an MIC (Staphylococcus aureus [2]) of 32 µM (≈ 7.98 µg/mL). For the same compound, the MIC (Staphylococcus aureus [3]) was 16 µM (≈ 3.99 µg/mL), the MIC (Streptococcus pneumoniae) was > 32 µM and the MIC [4] was 32 µM (≈ 7.98 µg/mL). For the same compound, the MIC (Streptococcus agalactiae) was > 32 µM and the MIC (Enterococcus faecium) was > 32 µM.

`CCCCCSSC(=S)N(CC)CC` was tested, and the MIC (Escherichia coli) was > 32 µM, the MIC (Staphylococcus aureus [1]) was 16 µM (≈ 4.02 µg/mL) and the MIC (Brucella neotomae) was 32 µM (≈ 8.05 µg/mL). For the same compound, the MIC (Corynebacterium striatum) was 32 µM (≈ 8.05 µg/mL), the MIC (Burkholderia cepacia) was > 32 µM and the MIC (Proteus mirabilis) was > 32 µM. The MIC (Streptococcus pyogenes) was > 32 µM, the MIC (Staphylococcus aureus [2]) was 16 µM (≈ 4.02 µg/mL) and the MIC (Pseudomonas aeruginosa) was > 32 µM. It also gave an MIC (Bacillus anthracis [5]) of 4 µM (≈ 1.01 µg/mL), an MIC (Staphylococcus aureus [3]) of 8 µM (≈ 2.01 µg/mL) and an MIC (Bacillus anthracis [6]) of 4 µM (≈ 1.01 µg/mL). For the same compound, the MIC (Francisella tularensis) was 32 µM (≈ 8.05 µg/mL), the MIC [7] was > 32 µM and the MIC (Citrobacter freundii) was > 32 µM. The MIC (Burkholderia multivorans) was > 32 µM, the MIC (Bacillus anthracis [8]) was 4 µM (≈ 1.01 µg/mL) and the MIC (Vibrio cholerae) was > 32 µM. For the same compound, the MIC (Bacillus anthracis [9]) was 8 µM (≈ 2.01 µg/mL), the MIC (Yersinia pestis [10]) was 32 µM (≈ 8.05 µg/mL) and the MIC (Yersinia enterocolitica) was > 32 µM. For the same compound, the MIC (Streptococcus pneumoniae) was > 32 µM, the MIC (Klebsiella pneumoniae) was > 32 µM and the MIC (Micrococcus luteus) was 16 µM (≈ 4.02 µg/mL). For the same compound, the MIC (Bacillus cereus) was 1 µM (≈ 0.251 µg/mL), the MIC [4] was 8 µM (≈ 2.01 µg/mL) and the MIC (Streptococcus agalactiae) was > 32 µM. For the same compound, the MIC (Shigella dysenteriae) was > 32 µM, the MIC (Salmonella typhi) was > 32 µM and the MIC (Rhodococcus erythropolis) was 16 µM (≈ 4.02 µg/mL). For the same compound, the MIC (Enterococcus faecium) was > 32 µM, the MIC (Acinetobacter baumannii) was > 32 µM and the MIC (Listeria monocytogenes) was 8 µM (≈ 2.01 µg/mL). It also gave an MIC (Yersinia pestis [11]) of 32 µM (≈ 8.05 µg/mL).

For `CCN(CC)C(=S)SSCC(C)C`, the MIC (Staphylococcus aureus [1]) was > 32 µM, the MIC (Streptococcus pyogenes) was 32 µM (≈ 7.6 µg/mL) and the MIC (Staphylococcus aureus [2]) was > 32 µM. The MIC (Staphylococcus aureus [3]) was > 32 µM, the MIC (Streptococcus pneumoniae) was > 32 µM and the MIC [4] was > 32 µM. For the same compound, the MIC (Streptococcus agalactiae) was > 32 µM and the MIC (Enterococcus faecium) was > 32 µM.

`CCN(CC)C(=S)SSC(C)C` [ISOPROPYL DIETHYLCARBAMO(DITHIOPEROXO)THIOATE] was tested, and the MIC (Staphylococcus aureus [1]) was > 32 µM, the MIC (Streptococcus pyogenes) was 32 µM (≈ 7.15 µg/mL) and the MIC (Staphylococcus aureus [2]) was > 32 µM. For the same compound, the MIC (Staphylococcus aureus [3]) was 32 µM (≈ 7.15 µg/mL), the MIC (Streptococcus pneumoniae) was > 32 µM and the MIC [4] was > 32 µM. The MIC (Streptococcus agalactiae) was > 32 µM and the MIC (Enterococcus faecium) was > 32 µM.

`CCN(CC)C(=S)SSCc1ccccc1` was tested, and the MIC (Escherichia coli) was > 32 µM, the MIC (Staphylococcus aureus [1]) was 8 µM (≈ 2.17 µg/mL) and the MIC (Brucella neotomae) was 32 µM (≈ 8.69 µg/mL). For the same compound, the MIC (Corynebacterium striatum) was 32 µM (≈ 8.69 µg/mL), the MIC (Burkholderia cepacia) was > 32 µM and the MIC (Proteus mirabilis) was > 32 µM. For the same compound, the MIC (Streptococcus pyogenes) was > 32 µM, the MIC (Staphylococcus aureus [2]) was 8 µM (≈ 2.17 µg/mL) and the MIC (Pseudomonas aeruginosa) was > 32 µM. The MIC (Bacillus anthracis [5]) was 2 µM (≈ 0.543 µg/mL), the MIC (Staphylococcus aureus [3]) was 2 µM (≈ 0.543 µg/mL) and the MIC (Bacillus anthracis [6]) was 4 µM (≈ 1.09 µg/mL). For the same compound, the MIC (Francisella tularensis) was 32 µM (≈ 8.69 µg/mL), the MIC [7] was > 32 µM and the MIC (Citrobacter freundii) was > 32 µM. The MIC (Burkholderia multivorans) was 32 µM (≈ 8.69 µg/mL), the MIC (Bacillus anthracis [8]) was 4 µM (≈ 1.09 µg/mL) and the MIC (Vibrio cholerae) was > 32 µM. For the same compound, the MIC (Bacillus anthracis [9]) was 4 µM (≈ 1.09 µg/mL), the MIC (Yersinia pestis [10]) was 32 µM (≈ 8.69 µg/mL) and the MIC (Yersinia enterocolitica) was > 32 µM. For the same compound, the MIC (Streptococcus pneumoniae) was > 32 µM, the MIC (Klebsiella pneumoniae) was > 32 µM and the MIC (Micrococcus luteus) was 16 µM (≈ 4.34 µg/mL). The MIC (Bacillus cereus) was 2 µM (≈ 0.543 µg/mL), the MIC [4] was 8 µM (≈ 2.17 µg/mL) and the MIC (Streptococcus agalactiae) was > 32 µM. For the same compound, the MIC (Shigella dysenteriae) was > 32 µM, the MIC (Salmonella typhi) was > 32 µM and the MIC (Rhodococcus erythropolis) was 16 µM (≈ 4.34 µg/mL). For the same compound, the MIC (Enterococcus faecium) was 32 µM (≈ 8.69 µg/mL), the MIC (Acinetobacter baumannii) was > 32 µM and the MIC (Listeria monocytogenes) was 8 µM (≈ 2.17 µg/mL). For the same compound, the MIC (Yersinia pestis [11]) was 16 µM (≈ 4.34 µg/mL).

For `CCCCSSC(=S)N(CC)CC` [BUTYL DIETHYLCARBAMO(DITHIOPEROXO)THIOATE], the MIC (Staphylococcus aureus [1]) was 16 µM (≈ 3.8 µg/mL), the MIC (Streptococcus pyogenes) was 32 µM (≈ 7.6 µg/mL) and the MIC (Staphylococcus aureus [2]) was 16 µM (≈ 3.8 µg/mL). For the same compound, the MIC (Staphylococcus aureus [3]) was 16 µM (≈ 3.8 µg/mL), the MIC (Streptococcus pneumoniae) was > 32 µM and the MIC [4] was 32 µM (≈ 7.6 µg/mL). The MIC (Streptococcus agalactiae) was > 32 µM and the MIC (Enterococcus faecium) was > 32 µM.
